ChEMBL document CHEMBL1153852, “Steroidal lactones as inhibitors of 17beta-hydroxysteroid dehydrogenase type 5: chemical synthesis, enzyme inhibitory activity, and assessment of estrogenic and androgenic activities” (Eur J Med Chem, 2009)

Biological target: T1, Glucocorticoid receptor (Rattus norvegicus) (UniProt P06536)
T1 sequence (whole entry): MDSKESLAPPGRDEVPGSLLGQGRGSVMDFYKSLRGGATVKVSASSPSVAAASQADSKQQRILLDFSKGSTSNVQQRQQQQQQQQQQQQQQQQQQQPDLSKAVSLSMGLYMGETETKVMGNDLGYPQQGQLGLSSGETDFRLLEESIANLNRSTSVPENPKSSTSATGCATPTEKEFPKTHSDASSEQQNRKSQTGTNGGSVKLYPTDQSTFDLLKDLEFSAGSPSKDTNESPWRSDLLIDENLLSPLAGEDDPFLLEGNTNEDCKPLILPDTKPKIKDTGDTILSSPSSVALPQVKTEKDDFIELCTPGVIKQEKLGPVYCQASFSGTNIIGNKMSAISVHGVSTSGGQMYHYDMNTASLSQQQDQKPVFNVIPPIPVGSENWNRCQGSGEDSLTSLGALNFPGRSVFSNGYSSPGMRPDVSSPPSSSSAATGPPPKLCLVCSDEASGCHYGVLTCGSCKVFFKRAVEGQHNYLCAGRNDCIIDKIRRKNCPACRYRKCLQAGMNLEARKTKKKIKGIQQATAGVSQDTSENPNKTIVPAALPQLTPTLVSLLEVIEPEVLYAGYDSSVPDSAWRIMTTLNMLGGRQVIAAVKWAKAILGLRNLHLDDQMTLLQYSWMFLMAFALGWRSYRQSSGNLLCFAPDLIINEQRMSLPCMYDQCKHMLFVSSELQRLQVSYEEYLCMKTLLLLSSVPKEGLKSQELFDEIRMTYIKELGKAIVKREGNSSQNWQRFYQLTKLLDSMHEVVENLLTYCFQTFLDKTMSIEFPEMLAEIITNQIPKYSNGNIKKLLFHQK
Test: Binding affinity to rat liver glucocorticoid receptor at 1 uM
Procedure, shortened: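 Rat liver glucocorticoid receptor competitive binding, reported as % binding. Bound and free steroid are separated by dextran-coated charcoal adsorption instead of protamine sulfate precipitation.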

CC1(C)CC[C@@]2(CC[C@H]3[C@@H]4CCc5ccccc5[C@H]4CC[C@@]32C)OC1=O
Activity: 0%
